PubChem BioAssay
Activity calls are given as the source filed them.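 How the source made its calls, unless noted: active means current rise at least 3 SD above the untreated control mean in each of two repeat wells; inactive means the rest.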

Assays:
[1] = biological target: Potassium voltage-gated channel subfamily KQT member 1 (Homo sapiens) (UniProt P51787); assay: KCNQ1 channel current potentiators, confirmation, orthogonal assay for KCNQ1 potentiator project, IonWorks patch clamp, KCNQ1-CHO cells (AID 493184); settings: automated patch clamp current, at 10 µM
Outline: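 Probe or stimulus: depolarizing pulse to +40 mV from -90 mV; Material: CHO cells carrying KCNQ1; Compound: one dose, 10 µM final; Signal: automated voltage clamp, amphotericin B perforated patch; Read-out basis: percent current increase versus pre-compound level; Buffer or medium: pH 7.4 external bath; Replication: duplicates.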

[2] = biological target: Potassium voltage-gated channel subfamily E member 1 (Homo sapiens) + Potassium voltage-gated channel subfamily KQT member 1 (Homo sapiens) (UniProt P15382+P51787); assay: KCNQ1/KCNE1 complex potentiators, confirmation, selectivity assay for KCNQ1 potentiator project, thallium flux, CHO-K1 KCNQ1/E1 cells (AID 493186;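 active means mean duplicate activation above the buffer control mean plus 5 SD of those controls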); settings: FluxOR thallium flux, at 10 µM
Outline: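 system = KCNQ1/E1-expressing stable CHO-K1 cell line | doses = single compound concentration per well | times = dye 90 min, compound 20 min, room temperature | measured by = FluxOR Tl+ flux fluorescence, kinetic read | evaluation = fluorescence rise relative to baseline, as percent of R-L3 response above buffer | controls = buffer and R-L3 | replicates = duplicate wells per compound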

Potassium voltage-gated channel subfamily KQT member 1 (Homo sapiens), sequence (P51787 whole entry, looked up): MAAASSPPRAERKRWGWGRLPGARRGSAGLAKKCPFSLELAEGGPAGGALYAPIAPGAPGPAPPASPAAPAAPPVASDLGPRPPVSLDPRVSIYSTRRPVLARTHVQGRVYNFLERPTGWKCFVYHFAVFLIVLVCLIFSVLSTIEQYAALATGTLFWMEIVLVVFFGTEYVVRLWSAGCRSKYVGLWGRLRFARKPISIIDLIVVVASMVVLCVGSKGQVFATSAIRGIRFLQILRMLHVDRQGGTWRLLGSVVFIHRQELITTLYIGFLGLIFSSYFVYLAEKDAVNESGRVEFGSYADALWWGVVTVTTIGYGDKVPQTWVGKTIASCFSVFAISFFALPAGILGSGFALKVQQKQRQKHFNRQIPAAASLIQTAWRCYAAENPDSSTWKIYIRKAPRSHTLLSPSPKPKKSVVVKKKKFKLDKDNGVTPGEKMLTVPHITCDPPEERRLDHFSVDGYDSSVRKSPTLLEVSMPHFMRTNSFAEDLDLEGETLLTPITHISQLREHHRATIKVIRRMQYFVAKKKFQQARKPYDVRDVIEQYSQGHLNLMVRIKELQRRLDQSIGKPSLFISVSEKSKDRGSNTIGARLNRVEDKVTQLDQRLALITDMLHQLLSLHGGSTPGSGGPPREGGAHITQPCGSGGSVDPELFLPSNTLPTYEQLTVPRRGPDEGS
Potassium voltage-gated channel subfamily E member 1 (Homo sapiens) + Potassium voltage-gated channel subfamily KQT member 1 (Homo sapiens), sequence (P51787 whole entry, looked up): as the sequence (P51787 whole entry, looked up) above

CN(C)CC(CCC(CN(C)C)C(O)(c1ccccc1)c1ccccc1)C(O)(c1ccccc1)c1ccccc1 (stereo not given)
outcome [1]: inactive | outcome [2]: inactive

CC1=NN(c2ccccc2)C(=O)/C1=C/c1c(O)n(-c2ccc(F)c(Cl)c2)[nH]c1=O
outcome [1]: inactive

Cc1cc(C)cc(N/C(N)=N/c2nc(C)cc(C)n2)c1
outcome [1]: inactive | outcome [2]: inactive

CC(=O)C1=C(S(=O)(=O)c2ccc(C)cc2)CS(=O)(=O)C1
outcome [1]: inactive

O=C(O)c1ccc(Cl)cc1Nc1nc2cc(Cl)ccc2o1
outcome [1]: inactive

Cc1nc2c3cc(Cl)ccc3n(CCN3CCCCC3)c2s1
outcome [1]: inactive

Brc1ccccc1CN1CCN(Cc2c[nH]c3ccccc23)CC1
outcome [1]: inactive | outcome [2]: inactive

CCCc1nc2oc3c(NCCN(C)C)ncnc3c2c2c1CCCC2
outcome [1]: inactive | outcome [2]: inactive

O=Cc1cc(N=Nc2ccccc2Cl)ccc1O
outcome [1]: inactive

Oc1c(Br)cc(Br)cc1C=Nc1ccc2[nH]ncc2c1
outcome [1]: inactive

CC(C1CC2CCC1C2)n1c(-c2cccs2)n[nH]c1=S (stereo not given)
outcome [1]: inactive | outcome [2]: inactive

Cc1ccc(/C=C/C(=O)c2ccc(O)cc2)cc1
outcome [1]: inactive

C=CCSc1nc2c(c(=O)[nH]c(=O)n2C)n1C/C=C(/C)Cl
outcome [1]: inactive | outcome [2]: inactive

S=c1[nH]nc(-c2cc3c(s2)-c2ccccc2CC3)o1
outcome [1]: inactive

COc1cc(NS(=O)(=O)c2ccc3ccccc3c2)c2ncccc2c1
outcome [1]: inactive | outcome [2]: inactive

Cc1ccc(OCC(=O)NNC(=S)NC(=O)c2ccc(Br)o2)c(C)c1
outcome [1]: inactive

c1ccc(-c2nc(NCc3ccco3)c3ccccc3n2)cc1
outcome [1]: inactive

Cc1cccc(/C=N/NC(=O)c2cc(Br)ccc2O)n1
outcome [1]: inactive
